Experimental data reported in ChEMBL document CHEMBL1141689, “Synthesis and biological evaluation of 2-amino-3-(3',4',5'-trimethoxybenzoyl)-6-substituted-4,5,6,7-tetrahydrothieno[2,3-c]pyridine derivatives as antimitotic agents and inhibitors of tubulin polymerization” (Bioorg Med Chem Lett, 2008).

Key:
L1210 = assay: Antiproliferative activity against mouse L1210 cells; type: functional, cell-based
FM3A = assay: Antiproliferative activity against mouse FM3A cells; type: functional, cell-based
[1] = Antiproliferative activity against human Molt4/C8 cells; type: functional, cell-based; conditions: MOLT-4
CCRF-CEM = assay: Antiproliferative activity against human CEM cells; type: cell-based
Bos taurus [2] = organism: Bos taurus; assay: Displacement of [3H]colchicine from bovine brain tubulin at 5 uM
K562 [3] = assay: Cell cycle arrest in human K562 cells assessed as accumulation at G0/G1 phase at 500 nM after 24 hrs using propidium iodide staining by flow cytometry; type: functional
Outline: (§1)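 K562 leukaemia cells were cultured 24 h with compound or without compound as a control, then washed once in ice-cold PBS. They were resuspended at 1 × 10^6/mL in hypotonic propidium iodide (50 μg/mL) in 0.1% sodium citrate with 0.03% (v/v) Nonidet P-40 and incubated 30 min. DNA content was read by flow cytometry as single-parameter histograms, and cell-cycle phase distribution was modelled from them.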

K562 [4] = assay: Cell cycle arrest in human K562 cells assessed as accumulation at S phase at 500 nM after 24 hrs using propidium iodide staining by flow cytometry; type: functional; outline: as §1
K562 [5] = assay: Cell cycle arrest in human K562 cells assessed as accumulation at G2/M phase at 500 nM after 24 hrs using propidium iodide staining by flow cytometry; type: functional; outline: as §1
K562 [6] = assay: Cell cycle arrest in human K562 cells assessed as accumulation at sub G0/G1 phase at 500 nM after 24 hrs using propidium iodide staining by flow cytometry; type: functional; outline: as §1
[7] = Inhibition of tubulin polymerization
Bos taurus [8] = organism: Bos taurus; assay: Displacement of [3H]colchicine from bovine brain tubulin at 1 uM
K562 [9] = assay: Cell cycle arrest in human K562 cells assessed as accumulation at G0/G1 phase at 80 nM after 24 hrs using propidium iodide staining by flow cytometry; type: functional; outline: as §1
K562 [10] = assay: Cell cycle arrest in human K562 cells assessed as accumulation at S phase at 80 nM after 24 hrs using propidium iodide staining by flow cytometry; type: functional; outline: as §1
K562 [11] = assay: Cell cycle arrest in human K562 cells assessed as accumulation at G2/M phase at 80 nM after 24 hrs using propidium iodide staining by flow cytometry; type: functional; outline: as §1
K562 [12] = assay: Cell cycle arrest in human K562 cells assessed as accumulation at sub G0/G1 phase at 80 nM after 24 hrs using propidium iodide staining by flow cytometry; type: functional; outline: as §1
K562 [13] = assay: Cell cycle arrest in human K562 cells assessed as accumulation at G0/G1 phase at 70 nM after 24 hrs using propidium iodide staining by flow cytometry; type: functional
K562 [14] = assay: Cell cycle arrest in human K562 cells assessed as accumulation at S phase at 70 nM after 24 hrs using propidium iodide staining by flow cytometry; type: functional
K562 [15] = assay: Cell cycle arrest in human K562 cells assessed as accumulation at G2/M phase at 70 nM after 24 hrs using propidium iodide staining by flow cytometry; type: functional
K562 [16] = assay: Cell cycle arrest in human K562 cells assessed as accumulation at sub G0/G1 phase at 70 nM after 24 hrs using propidium iodide staining by flow cytometry; type: functional

Compound	IC50 (L1210)	IC50 (CCRF-CEM)	IC50 (FM3A)	IC50 [1]	further results
COc1cc(C(=O)c2c(N)sc3cnccc23)cc(OC)c1OC	0.37 µM	1 µM	0.4 µM	0.34 µM	Activity (Bos taurus [2]): 27%; Activity (K562 [3]): 19%; Activity (K562 [4]): 27%; Activity (K562 [5]): 54%; Activity (K562 [6]): 14%
COc1cc(C(=O)c2c(N)sc3c2CCN(C)C3)cc(OC)c1OC	> 10 µM	> 10 µM	> 10 µM	> 10 µM	–
CCOC(=O)N1CCc2c(sc(N)c2C(=O)c2cc(OC)c(OC)c(OC)c2)C1	0.095 µM	0.44 µM	0.057 µM	0.29 µM	IC50 [7]: 0.6 µM; Activity (Bos taurus [8]): 67%; Activity (Bos taurus [2]): 82%; Activity (K562 [9]): 30%; Activity (K562 [10]): 30%; Activity (K562 [11]): 40%; Activity (K562 [12]): 10%
COc1cc(C(=O)c2c(N)sc3c2CCN(C(=S)NC(C)C)C3)cc(OC)c1OC	> 10 µM	> 10 µM	> 10 µM	> 10 µM	–
COc1cc(C(=O)c2c(N)sc3c2CCN(C(=O)OCc2ccccc2)C3)cc(OC)c1OC	> 10 µM	8.3 µM	> 10 µM	7.5 µM	–
COc1cc(C(=O)c2c(N)sc3c2CCN(C(=O)NC(C)C)C3)cc(OC)c1OC	> 10 µM	> 10 µM	> 10 µM	> 10 µM	–
CCCN1CCc2c(sc(N)c2C(=O)c2cc(OC)c(OC)c(OC)c2)C1	> 10 µM	> 10 µM	> 10 µM	> 10 µM	–
COc1cc(C(=O)c2c(N)sc3c2CCN(Cc2ccccc2)C3)cc(OC)c1OC	> 10 µM	> 10 µM	> 10 µM	> 10 µM	–
COc1cc(C(=O)c2c(N)sc3c2CCN(C(=O)NCc2ccc(F)cc2)C3)cc(OC)c1OC	> 10 µM	> 10 µM	> 10 µM	> 10 µM	–
COc1cc(C(=O)c2c(N)sc3c2CCN(C(=O)OCC(C)C)C3)cc(OC)c1OC	> 10 µM	> 10 µM	> 10 µM	> 10 µM	–
COc1cc(C(=O)c2c(N)sc3c2CCN(C(=O)Oc2ccccc2)C3)cc(OC)c1OC	> 10 µM	> 10 µM	> 10 µM	> 10 µM	–
COc1cc(C(=O)c2c(N)sc3c2CCN(C(=O)Nc2ccccc2)C3)cc(OC)c1OC	> 10 µM	> 10 µM	> 10 µM	> 10 µM	–
COc1ccc(/C=C\c2cc(OC)c(OC)c(OC)c2)cc1O [COMBRETASTATIN A4]	–	–	–	0.0016 µM	Activity (Bos taurus [8]): 90%; Activity (Bos taurus [2]): 99%
COc1cc(C(=O)c2c(N)sc3c2CCN(C(=O)NCc2ccccc2)C3)cc(OC)c1OC	> 10 µM	> 10 µM	> 10 µM	> 10 µM	–

More lines, main results first:

IC50 (L1210)	IC50 (CCRF-CEM)	Compound	IC50 (FM3A)	IC50 [1]	further results
> 10 µM	> 10 µM	CCCCNC(=O)N1CCc2c(sc(N)c2C(=O)c2cc(OC)c(OC)c(OC)c2)C1	> 10 µM	> 10 µM	–
> 10 µM	> 10 µM	COc1cc(C(=O)c2c(N)sc3c2CCN(C(=S)NC(C)(C)C)C3)cc(OC)c1OC	> 10 µM	> 10 µM	–
> 10 µM	> 10 µM	COc1cc(C(=O)c2c(N)sc3c2CCN(C(=O)OC(C)(C)C)C3)cc(OC)c1OC	> 10 µM	> 10 µM	–
3.9 µM	1.4 µM	COc1cc(C(=O)c2c(N)sc3c2CCN(C(C)=O)C3)cc(OC)c1OC	1.2 µM	1.1 µM	–
1.1 µM	1.2 µM	CCCOC(=O)N1CCc2c(sc(N)c2C(=O)c2cc(OC)c(OC)c(OC)c2)C1	1.4 µM	0.47 µM	–
4.9 µM	1.8 µM	CNC(=S)N1CCc2c(sc(N)c2C(=O)c2cc(OC)c(OC)c(OC)c2)C1	2.8 µM	1.6 µM	–
> 10 µM	> 10 µM	COc1cc(C(=O)c2c(N)sc3c2CCN(C(=O)NC2CCCCC2)C3)cc(OC)c1OC	> 10 µM	> 10 µM	–
6.8 µM	6.7 µM	CCNC(=S)N1CCc2c(sc(N)c2C(=O)c2cc(OC)c(OC)c(OC)c2)C1	6.9 µM	4.8 µM	–
1.1 µM	–	COc1cc(C(=O)c2c(N)sc3c2CCN(C(=S)NC2CCCCC2)C3)cc(OC)c1OC	1.4 µM	0.75 µM	–
0.09 µM	0.074 µM	COc1cc(C(=O)c2c(N)sc3ccccc23)cc(OC)c1OC	0.1 µM	0.073 µM	IC50 [7]: 1.9 µM; Activity (Bos taurus [8]): 25%; Activity (Bos taurus [2]): 71%
0.025 µM	0.09 µM	COC(=O)N1CCc2c(sc(N)c2C(=O)c2cc(OC)c(OC)c(OC)c2)C1	0.046 µM	0.045 µM	IC50 [7]: 0.6 µM; Activity (Bos taurus [8]): 71%; Activity (Bos taurus [2]): 84%; Activity (K562 [13]): 34%; Activity (K562 [14]): 33%; Activity (K562 [15]): 33%; Activity (K562 [16]): 11%
2.1 µM	1.7 µM	CCN1CCc2c(sc(N)c2C(=O)c2cc(OC)c(OC)c(OC)c2)C1	1.9 µM	1.8 µM	–
